Data on five compounds can be found in ChEMBL document CHEMBL4270603, “Computer-aided drug discovery: Novel 3,9-disubstituted eudistomin U derivatives as potent antibacterial agents” (Eur J Med Chem, 2018).

Converted amounts (≈) assume the structure as drawn. The source made the active and inactive calls. The calls are words filed in the database; no cut-off is given here.

The subject of experiment [1] is Ralstonia solanacearum. The experiment is described as follows: Antibacterial activity against Ralstonia solanacearum CGMCC 1.12711 measured after 12 to 14 hrs. It is filed as functional. The essentials:
(§1)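 In vitro double dilution method, run alongside fosfomycin sodium, ciprofloxacin and propineb as positive controls.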

For experiment [2], the system named is Bacillus cereus. Put plainly: Antibacterial activity against Bacillus cereus CGMCC 1.1846 measured after 12 to 14 hrs. The format is functional. In outline:
(§2)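 Twofold (double) dilution method for in vitro antibacterial activity, with fosfomycin sodium, ciprofloxacin and propineb as positive controls.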

The subject of experiment [3] is Staphylococcus aureus. The experiment is described as follows: Antibacterial activity against methicillin-resistant Staphylococcus aureus ATCC 43300 measured after 12 to 14 hrs. It is filed as functional. The essentials:
as §1

Experiment [4] relates to Staphylococcus aureus. The experiment is described as follows: Antibacterial activity against Staphylococcus aureus CGMCC 1.8721 measured after 12 to 14 hrs. It is filed as functional. In outline: as §2
Experiment [5] deals with Staphylococcus aureus. Put plainly: Potency index, ratio of ciprofloxacin MIC to test compound MIC for methicillin-resistant Staphylococcus aureus ATCC 43300. It is filed as functional.
The subject of experiment [6] is Bacillus cereus. Put plainly: Potency index, ratio of ciprofloxacin MIC to test compound MIC for Bacillus cereus CGMCC 1.1846. The format is functional.
Experiment [7] concerns Ralstonia solanacearum. The experiment is described as follows: Potency index, ratio of propineb MIC to test compound MIC for Ralstonia solanacearum CGMCC 1.12711. The format is functional.
Experiment [8] deals with Staphylococcus aureus. Put plainly: Induction of morphological changes in Staphylococcus aureus assessed as appearance of irregular cell surface at 1.5625 micromol/l after 1 hr by scanning electron microscopic analysis. The format is functional, organism-based. In outline: (§3)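 Cell-surface morphology of compound-treated S. aureus was imaged by scanning electron microscopy and compared with an untreated blank group.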

Experiment [9] relates to Staphylococcus aureus. Put plainly: Induction of morphological changes in Staphylococcus aureus assessed as disruption of cell membrane at 0.5 MIC after 1 hr by transmission electron microscopic analysis. The format is functional, organism-based. The note with it: 0.5 M. In outline:
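S. aureus cells were exposed to compound for 1 h, then imaged by transmission electron microscopy for cell-membrane boundary integrity, with untreated cells as the comparison.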

In experiment [10] the test system is Staphylococcus aureus. Put plainly: Bactericidal activity against Staphylococcus aureus assessed as disruption of bacterial membrane at 1.5625 micromol/l after 1 hr by Hoechst/propidium iodide staining based fluorescence microscopic analysis. The format is functional, organism-based. In outline: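 S. aureus cells were incubated with compound for 1 h, then dual-stained with Hoechst and propidium iodide and imaged by fluorescence microscopy, with untreated cells as the control. Hoechst enters intact cells and gives blue fluorescence. PI gives red fluorescence only when the membrane is disrupted. Blue, red and merged channels were compared.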

The subject of experiment [11] is Staphylococcus aureus. Put plainly: Induction of morphological changes in Staphylococcus aureus assessed as appearance of rough cell surface at 1.5625 micromol/l after 1 hr by scanning electron microscopic analysis. It is filed as functional, organism-based. The essentials: as §3
In another experiment the test system is Calf thymus DNA. The experiment is described as follows: Binding affinity to calf thymus DNA by isothermal titration calorimetric method. The format is nucleic-acid assay, Bos taurus. The essentials: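 DNA was titrated with compound by isothermal titration calorimetry at 298 K. Heat flow was recorded over time, and thermodynamic constants were obtained by fitting to an independent binding model.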
A general note: ITC needs no label: the signal is the heat of the interaction.

The MIC is the least concentration at which growth counts as inhibited. Low readings indicate greater potency, high ones weaker potency. Regarding `OCc1cc2c3ccccc3n(Cc3ccc(F)cc3)c2c(-c2c[nH]c3ccccc23)n1`, the minimal inhibitory concentration (MIC) was determined as 6.25 µM (≈ 2.63 µg/mL) against Ralstonia solanacearum [1], 3.12 µM (≈ 1.32 µg/mL) in the experiment on Bacillus cereus [2], 3.12 µM (≈ 1.32 µg/mL) in the experiment on Staphylococcus aureus [3] and 6.25 µM (≈ 2.63 µg/mL) with Staphylococcus aureus [4]. The figures for the Ratio in the experiment with Staphylococcus aureus [5] and in the experiment with Bacillus cereus [6] were 4 and 2, respectively.

As a reminder, the Kd is the free concentration of one partner at which half of the binding sites on the other are occupied at equilibrium, for simple one-to-one binding. The low end stands for a tighter complex, the high end for a looser complex. `OCc1cc2c3ccccc3n(Cc3ccc(Br)cc3)c2c(-c2c[nH]c3ccccc23)n1`: the minimal inhibitory concentration (MIC) against Ralstonia solanacearum [1] is 1.56 µM (≈ 0.754 µg/mL); against Bacillus cereus [2], 3.12 µM (≈ 1.51 µg/mL); in the experiment with Staphylococcus aureus [3] it was 3.12 µM (≈ 1.51 µg/mL); with Staphylococcus aureus [4] it was 3.12 µM (≈ 1.51 µg/mL). For the same compound, the Ratio is 16 in the experiment with Ralstonia solanacearum [7], 4 in the experiment with Staphylococcus aureus [5] and 2 in the experiment with Bacillus cereus [6]. The result in the experiment on Staphylococcus aureus [8], in the experiment with Staphylococcus aureus [9], with Staphylococcus aureus [10] and in the experiment with Staphylococcus aureus [11] was Active. The compound also gave a Kd in the experiment on Calf thymus DNA of 553 nM. Besides, the Ka with Calf thymus DNA (Bos taurus) came out at 1.81 ×10⁶ /M.

Take `OCc1cc2c3ccccc3n(Cc3cccc(C(F)(F)F)c3)c2c(-c2c[nH]c3ccccc23)n1`: the minimal inhibitory concentration (MIC) against Ralstonia solanacearum [1] was 3.12 µM (≈ 1.47 µg/mL); in the experiment on Bacillus cereus [2] it was 3.12 µM (≈ 1.47 µg/mL); against Staphylococcus aureus [3] it was 12.5 µM (≈ 5.89 µg/mL); against Staphylococcus aureus [4], 3.12 µM (≈ 1.47 µg/mL). Moreover, the Ratio with Bacillus cereus [6] is 2.

For `Cc1cccc(Cn2c3ccccc3c3cc(CO)nc(-c4c[nH]c5ccccc45)c32)c1`, the minimal inhibitory concentration (MIC) was 3.12 µM (≈ 1.3 µg/mL) against Ralstonia solanacearum [1], 3.12 µM (≈ 1.3 µg/mL) in the experiment on Bacillus cereus [2], 100 µM (≈ 41.8 µg/mL) against Staphylococcus aureus [3] and 3.12 µM (≈ 1.3 µg/mL) against Staphylococcus aureus [4]. In the experiment with Bacillus cereus [6], the Ratio was determined as 2.

As to `COC(=O)c1cc2c3ccccc3n(Cc3ccc(C(F)(F)F)cc3)c2c(-c2cn(C(C)=O)c3ccccc23)n1`, the MIC against Ralstonia solanacearum [1], with Bacillus cereus [2], in the experiment with Staphylococcus aureus [3] and against Staphylococcus aureus [4] was greater than 100 µM throughout.
